Measured values: paper PMC9753112 (ACS Omega, 2022)
In brackets after ≈: the same amount, converted by molar mass. Several values for one entry are separate records, joined by “and”; a condition that tells them apart may be missing. Equal values may be shown once. Entries after “also recorded” stand apart in the source; their conditions may differ. Read-outs that look alike come from different tables or passages of the source. Blank lines part the entries; values can stand above or below the compound they belong to.

Tests used:
[1] = tested on: HepG2 cells; assay: MTT cytotoxicity assay, HepG2 cells; type: cell-based; conditions: Homo sapiens, HepG2, read-out: IC50 (HepG2)
Summary of the method: (§1)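 Cells grown in medium with 10% FBS and 1% penicillin-streptomycin under CO2 at 37 °C and seeded at 5 × 10^4 per well. They were exposed to the test compound at 0.01, 0.1, 1, 10 and 100 μM, and viability was read by MTT absorbance as percent of control. IC50 came from dose-response curves, averaged over three independent trials.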

[2] = tested on: MCF-7 cells; assay: MTT cytotoxicity assay, MCF-7 cells; type: cell-based; conditions: for IC50: Homo sapiens; for cytotoxicity in words: against MCF-7 and HepG2 cells
Summary of the method: as §1

[3] = tested on: solid Ehrlich carcinoma cells; assay: In vivo solid Ehrlich carcinoma
[4] = molecular target: EGFR (Homo sapiens, UniProt P00533); assay: EGFR enzyme inhibition; type: biochemical
[5] = molecular target: PARP-1 (Homo sapiens, UniProt P09874); assay: PARP-1 enzyme inhibition; type: biochemical
[6] = tested on: normal cell lines MCF-10A and THLE2; assay: MTT assay on normal breast; type: cell-based
Summary of the method: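 Normal breast MCF-10A and normal liver THLE2 cells, cultured with 10% FBS and 1% penicillin-streptomycin under CO2 at 37 °C. They were seeded at 5 × 10^4 per well and treated with the test compound at 0.01–100 μM. MTT absorbance gave percent viability versus untreated control.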

[7] = tested on: HepG2 cells; assay: Annexin V/PI apoptosis-necrosis assessment, HepG2; type: cell-based; conditions: HepG2, IC50 dose, 48 h
[8] = tested on: MCF-7 cells; assay: Annexin V/PI apoptosis-necrosis assessment, MCF-7; type: cell-based; conditions: MCF-7, IC50 dose, 48 h
[9] = tested on: HepG2 cells; assay: Cell cycle analysis; type: cell-based
Summary of the method: (§2)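 DNA content of untreated and treated cells was measured by flow cytometry as histograms. The percentage of cells in each cycle phase was compared before and after 48 h exposure.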

[10] = tested on: MCF-7 cells; assay: Cell cycle analysis; type: cell-based
Summary of the method: as §2

[11] = tested on: MCF-7; conditions: antiproliferative activity ref 29; cited from earlier work
[12] = tested on: HEPG-2; conditions: antiproliferative activity ref 29; cited from earlier work
[13] = tested on: MCF-7 cells; conditions: read-out: IC50 (MCF-7 cells); cytotoxic action ref 32; cited from earlier work
[14] = SEC-bearing mice, 5 mg/kg BW IP, seven doses, mean ± SD n = 6
[15] = SEC-bearing mice, 5 mg/kg BW IP, seven doses, mean ± SD n = 6, 5 mg/kg
[16] = SEC-bearing mice, after treatment

Sequence of EGFR (P00533 25-1210): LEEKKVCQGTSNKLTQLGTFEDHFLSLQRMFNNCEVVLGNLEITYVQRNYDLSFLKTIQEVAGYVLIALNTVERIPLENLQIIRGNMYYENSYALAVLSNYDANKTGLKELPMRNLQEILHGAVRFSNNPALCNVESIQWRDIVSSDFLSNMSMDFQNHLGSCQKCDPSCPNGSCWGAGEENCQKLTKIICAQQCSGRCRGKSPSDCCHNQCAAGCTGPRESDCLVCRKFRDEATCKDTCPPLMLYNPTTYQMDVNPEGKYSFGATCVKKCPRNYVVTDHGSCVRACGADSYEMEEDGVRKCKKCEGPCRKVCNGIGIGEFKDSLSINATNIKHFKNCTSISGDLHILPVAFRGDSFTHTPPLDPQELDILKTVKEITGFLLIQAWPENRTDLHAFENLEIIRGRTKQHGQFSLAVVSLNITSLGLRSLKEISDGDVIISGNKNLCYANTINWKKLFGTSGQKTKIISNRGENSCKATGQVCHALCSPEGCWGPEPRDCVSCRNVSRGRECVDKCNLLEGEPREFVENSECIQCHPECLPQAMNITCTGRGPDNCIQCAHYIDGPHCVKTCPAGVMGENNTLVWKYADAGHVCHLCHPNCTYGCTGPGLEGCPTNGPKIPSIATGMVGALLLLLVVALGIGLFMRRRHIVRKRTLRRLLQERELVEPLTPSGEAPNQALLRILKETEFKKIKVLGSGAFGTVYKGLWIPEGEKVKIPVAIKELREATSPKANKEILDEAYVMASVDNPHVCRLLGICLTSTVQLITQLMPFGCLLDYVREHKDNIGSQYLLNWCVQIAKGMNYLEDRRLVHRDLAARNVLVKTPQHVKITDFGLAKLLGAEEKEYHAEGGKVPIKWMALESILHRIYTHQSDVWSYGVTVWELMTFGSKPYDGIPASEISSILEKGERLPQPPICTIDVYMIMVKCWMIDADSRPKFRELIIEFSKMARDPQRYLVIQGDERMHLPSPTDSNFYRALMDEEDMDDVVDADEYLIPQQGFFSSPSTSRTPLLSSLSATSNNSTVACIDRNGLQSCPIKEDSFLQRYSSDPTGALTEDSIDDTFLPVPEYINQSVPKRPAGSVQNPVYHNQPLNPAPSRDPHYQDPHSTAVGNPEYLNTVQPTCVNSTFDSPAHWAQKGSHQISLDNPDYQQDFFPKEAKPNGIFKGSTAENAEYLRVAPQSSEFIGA
Sequence of PARP-1 (P09874 whole entry): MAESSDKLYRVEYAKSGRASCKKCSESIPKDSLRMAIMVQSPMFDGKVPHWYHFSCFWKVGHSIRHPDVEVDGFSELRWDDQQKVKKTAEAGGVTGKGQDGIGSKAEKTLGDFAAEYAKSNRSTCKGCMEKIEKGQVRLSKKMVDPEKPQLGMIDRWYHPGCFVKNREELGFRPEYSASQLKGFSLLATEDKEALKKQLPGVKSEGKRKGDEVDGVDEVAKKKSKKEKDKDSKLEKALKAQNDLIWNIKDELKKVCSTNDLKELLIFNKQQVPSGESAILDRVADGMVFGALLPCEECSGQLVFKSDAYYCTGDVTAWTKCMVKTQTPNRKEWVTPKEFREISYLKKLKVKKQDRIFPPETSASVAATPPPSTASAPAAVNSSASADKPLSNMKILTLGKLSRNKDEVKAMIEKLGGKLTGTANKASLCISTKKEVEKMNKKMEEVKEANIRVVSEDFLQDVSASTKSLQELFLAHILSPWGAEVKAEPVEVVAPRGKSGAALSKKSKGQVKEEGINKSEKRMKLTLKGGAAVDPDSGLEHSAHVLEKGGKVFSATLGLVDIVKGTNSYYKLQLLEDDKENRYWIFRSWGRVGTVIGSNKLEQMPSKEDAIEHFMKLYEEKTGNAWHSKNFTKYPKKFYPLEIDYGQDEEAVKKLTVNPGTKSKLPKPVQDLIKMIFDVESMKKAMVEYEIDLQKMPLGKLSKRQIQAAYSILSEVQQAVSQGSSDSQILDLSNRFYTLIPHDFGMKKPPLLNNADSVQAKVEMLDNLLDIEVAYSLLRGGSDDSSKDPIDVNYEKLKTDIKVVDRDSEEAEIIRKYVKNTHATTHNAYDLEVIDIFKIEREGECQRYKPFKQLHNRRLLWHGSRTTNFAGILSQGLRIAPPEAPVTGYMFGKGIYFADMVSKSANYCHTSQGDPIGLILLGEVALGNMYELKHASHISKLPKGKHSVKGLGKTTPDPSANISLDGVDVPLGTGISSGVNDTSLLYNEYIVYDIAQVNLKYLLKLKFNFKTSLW

SMILES: O=C(NNC(=S)Nc1ccccc1)c1cc2ccccc2[nH]1 [2a, 1-(1H-Indol-2-yl-carbonyl)-4-Phenyl-thiosemicarbazide]
IC50 [1]: 12400 nM

SMILES: S=c1[nH]nc(-c2cc3ccccc3[nH]2)n1-c1ccccc1 [3a, 5-(1H-Indol-2-yl)-4-phenyl-1,2,4-triazole-3(4H)-thione]
IC50 [1]: 7390 nM

SMILES: S=c1[nH]nc(-c2cc3ccccc3[nH]2)n1-c1ccc(Cl)cc1 [3b, 4-(4-Chlorophenyl)-5-(1H-indol-2-yl)-2H-1,2,4-triazole-3(4H)-thione]
IC50 ([2]; MCF7, read-out: IC50 (MCF-7)): 14200 nM
IC50 [1]: 17200 nM

SMILES: O=c1[nH]cc(F)c(=O)[nH]1 [5-FU, reference compound]
tumor inhibition ratio (TIR%) ([3]; SEC-bearing mice, 5 mg/kg BW IP, seven doses): 65.7%
tumor volume [3, 14]: 114 mm^3

SMILES: OCCSc1nnc(-c2cc3ccccc3[nH]2)n1-c1ccccc1 [12a, 3-(2-Hydroxyeth-1-ylsulfanyl)-5-(1H-indol-2-yl)-4-phenyl-1,2,4-triazole]
IC50 ([2]; MCF7, read-out: IC50 (MCF-7)): 12100 nM
IC50 ([2]; MCF7, read-out: IC50 range): 6210 to 16300 nM
cytotoxicity in words [2]: moderate activity
IC50 [1]: 16300 nM

IC50 [4]: 78.1 nM
IC50 [5]: 2.13 nM
SMILES: OCCSc1nnc(-c2cc3ccccc3[nH]2)n1-c1ccc(Cl)cc1 [12b, 4-(4-Chlorophenyl)-3-(2-hydroxyeth-1-ylsulfanyl)-5-(1H-indol-2-yl)-1,2,4-triazole]
IC50 ([2]; MCF7, read-out: IC50 (MCF-7)): 2670 nM
cytotoxicity in words [2]: potent cytotoxicity
IC50 [1]: 3210 nM
inhibition at 100 µM ([6]; read-out: cell inhibition): 80%

IC50 [4]: 140 nM
IC50 [5]: 21.6 nM
SMILES: CC(O)CSc1nnc(-c2cc3ccccc3[nH]2)n1-c1ccccc1 (stereo not drawn) [13a, 3-(2-Hydroxyprop-1-ylsulfanyl)-5-(1H-indol-2-yl)-4-phenyl-1,2,4-triazole]
IC50 ([2]; MCF7, read-out: IC50 (MCF-7)): 6210 nM
IC50 ([2]; MCF7, read-out: IC50 range): 6210 to 16300 nM
cytotoxicity in words [2]: moderate activity
IC50 [1]: 8910 nM

SMILES: CC(O)CSc1nnc(-c2cc3ccccc3[nH]2)n1-c1ccc(Cl)cc1 (stereo not drawn) [13b, 4-(4-Chlorophenyl)-3-(2-hydroxyprop-1-ylsulfanyl)-5-(1H-indol-2-yl)-1,2,4-triazole]
IC50 [4]: 62.4 nM
IC50 ([2]; MCF7, read-out: IC50 (MCF-7)): 1070 nM
cytotoxicity in words [2]: potent cytotoxicity
IC50 [5]: 1.24 nM
histopathological examination of liver tissues ([3]; SEC-bearing mice treated): improvement in liver tissues and retained them near normal; also recorded: Mild hydropic degeneration of hepatocytes
tumor volume [3, 14]: 129.6 ± 13.6 mm^3
Hb [3, 15]: 7.29 g/dL
total protein [3, 15]: 5.6 g/dL and 5.6 ± 0.39 g/dL
tumor weight [3, 15]: 74.6 mg and 74.6 ± 2.79 mg
tumor inhibition ratio (TIR%) ([3]; SEC-bearing mice, 5 mg/kg BW IP, seven doses, 5 mg/kg): 66.7% and 66.7 ± 1.06%
ALT [3, 16]: 50.6 U/L
AST [3, 16]: 60.3 U/L
WBC [3, 16]: 4360 L⁻¹
early apoptosis [7]: 23.61%
late apoptosis [7]: 9.34%
necrosis-induced cell death [7]: 6.01%
necrosis-induced cell death, fold increase [7]: 6.1 fold
total apoptotic cell death [7]: 32.95%
total apoptotic cell death, fold increase [7]: 34.68 fold
IC50 [1]: 320 nM
toxicity to healthy cells ([6]; normal cells): no toxicity to healthy cells
early apoptosis [8]: 10.6%
late apoptosis [8]: 16.9%
necrosis-mediated cell death [8]: 5.06%
necrosis-mediated cell death, fold increase [8]: 4.18 fold
total apoptotic cell death [8]: 27.63%
total apoptotic cell death, fold vs control [8]: 26 fold
cell cycle arrest phase ([9]; HepG2): arrested cell division at the S phase
%DIP S ([9]; HepG2, 0.32 μM, 48 h): 45.21%
cell cycle arrest phase ([10]; MCF-7): arrested cell division at the G2/M phase
%DIP G2/M ([10]; MCF-7, 1.07 μM, 48 h): 26.4%

total protein [3, 14]: 6.2 ± 0.47 g/dL
SMILES: C#Cc1cccc(Nc2ncnc3cc(OCCOC)c(OCCOC)cc23)c1 [Erlotinib, reference compound]
IC50 ([2]; MCF7, read-out: IC50 (MCF-7)): 2510 nM
tumor volume [3, 14]: 114.6 ± 12.5 mm^3
tumor weight [3, 15]: 69.3 mg and 69.3 ± 2.19 mg
IC50 [1]: 2910 nM

SMILES: c1ccc(CSc2nc(-c3cc4ccccc4[nH]3)n[nH]2)cc1 [I, 3-Benzylsulfanyl-5-(1H-indol-2-yl)-2H-1,2,4-triazole]
IC50 (MCF-7) [11]: 4.53 µg/mL (≈ 14.8 µM)
IC50 (HEPG-2) [12]: 3.58 µg/mL (≈ 11.7 µM)

SMILES: CNC(=O)c1cc(Oc2ccc(NC(=O)Nc3ccc(Cl)c(C(F)(F)F)c3)cc2)ccn1 [Sorafenib]
IC50 [13]: 2130 nM

SMILES: COc1cccc2c1C(=O)c1c(O)c3c(c(O)c1C2=O)C[C@@](O)(C(=O)CO)C[C@@H]3O[C@H]1C[C@H](N)[C@H](O)[C@H](C)O1 [doxorubicin]
IC50 (MCF-7) [11]: 4.0 µg/mL (≈ 7.36 µM)
IC50 (HEPG-2) [12]: 4.0 µg/mL (≈ 7.36 µM)
